# Reference: ChEMBL document CHEMBL1130388, “Synthesis of racemic 6,7,8,9-tetrahydro-3-hydroxy-1H-1-benzazepine-2,5-diones as antagonists of N-methyl-d-aspartate (NMDA) and alpha-amino-3-hydroxy-5-methylisoxazole-4-propionic acid (AMPA) receptors” (J Med Chem, 1997)
# Legend:
# [1] = biological target: Glutamate receptor ionotropic, AMPA (Rattus norvegicus) (UniProt P19491+P19492+P19493+P19490); experiment: Inhibition of Ionotropic glutamate receptor AMPA-preferring non-NMDA receptors was measured in oocytes expressing rat brain poly(A)+ RNA isolated from the cerebral cortex.; format: cell-based; conditions: Oocyte
# [2] = Selectivity index measured as the kb ratio of AMPA to that of NMDA.
# Summary of the method: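 Steady-state selectivity index: Kb at AMPA receptors (rat cortex poly(A)+ RNA oocytes, 10 μM AMPA) divided by Kb at NR1A/2C NMDA receptors (1 μM glycine, 100 μM glutamate), both from oocyte current inhibition at -70 mV.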
# [3] = biological target: Glutamate NMDA receptor (Rattus norvegicus) (UniProt P35439+Q00959+Q00960+Q00961+Q62645+Q8VHN2+Q9R1M7); experiment: Inhibition of N-methyl-D-aspartate glutamate receptor was measured in oocytes expressing cloned rat brain receptor subunits (NR1A/2C); format: cell-based; conditions: Oocyte
# Summary of the method: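 Xenopus oocytes expressing cloned rat NR1A/2C subunits, voltage-clamped at -70 mV. Currents were evoked by 1 μM glycine plus 100 μM glutamate. The apparent dissociation constant (Kb) was calculated from current inhibition assuming simple competitive antagonism, and reported with 95% confidence intervals adjusted to the linear scale.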
# [4] = biological target: Glutamate receptor ionotropic, NMDA 1 (Rattus norvegicus, UniProt P35439); experiment: Antagonism of N-methyl-D-aspartate glutamate receptor 1 sites using [3H]DCKA as a radioligand
SMILES,Kb [1] [µM],Selectivity index [2],Kb [3] [nM],IC50 [4] [nM]
O=c1cc(O)c2c([nH]c1=O)CCCC2,23,31,740,
O=c1cc(O)c2c([nH]c1=O)C[C@H](Cl)[C@@H](Cl)C2,0.78,19,42,130
O=c1cc(O)c2c([nH]c1=O)C1CCC2CC1,79,300,260,
CC1c2c(O)cc(=O)c(=O)[nH]c2C[C@H](Cl)[C@H]1Cl (stereo partly specified),0.51,120,4.1,
O=c1cc(O)c2c([nH]c1=O)C1CCC2C1 (stereo unspecified),,75,2800,
CC1Cc2[nH]c(=O)c(=O)cc(O)c2CC1C (stereo unspecified),5.3,44,120,
CCC1c2c(O)cc(=O)c(=O)[nH]c2C[C@H](Cl)[C@H]1Cl (stereo partly specified),0.72,260,2.8,
